Data as given in ChEMBL document CHEMBL2046405, “BACE1 Inhibitor Peptides: Can an Infinitely Small k cat Value Turn the Substrate of an Enzyme into Its Inhibitor?” (ACS Med Chem Lett, 2012).
The source made the active and inactive calls. The calls are words filed in the database; no cut-off is given here. Where a SMILES comes first, the peptide text is derived from it. [ ]: non-standard residue; d: D form. The star is where a group is joined. Orotyl(5-F) = O=C(c1[nH]c(=O)[nH]c(=O)c1F)*; Dap = NC[C@H](N)C(=O)O

Assays:
Beta-secretase 1 [1] = target: T1, Beta-secretase 1 (Homo sapiens, UniProt P56817); experiment: Inhibition of human recombinant BACE1 using 7-methoxycoumarin-4-yl)acetyl-Ser-Glu-Val-Asn-Leu*Asp-Ala- Glu-Phe-Arg-Lys(2,4-dinitrophenyl)-Arg-Arg-NH2 as substrate at 2 uM by FRET assay
Summary of the method: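 Recombinant human BACE1 incubated with FRET substrate and 2.0 μM compound in incubation buffer for 1 h. The N-terminal substrate cleavage fragment was measured by RP-HPLC with fluorescence detection.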

Beta-secretase 1 [2] = target: T1, Beta-secretase 1; experiment: Inhibition of human recombinant BACE1 using 7-methoxycoumarin-4-yl)acetyl-Ser-Glu-Val-Asn-Leu*Asp-Ala- Glu-Phe-Arg-Lys(2,4-dinitrophenyl)-Arg-Arg-NH2 as substrate by FRET assay
Summary of the method: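 Recombinant human BACE1 and FRET substrate incubated 1 h in incubation buffer with compound at 2.0 or 0.2 μM. The N-terminal cleavage fragment was analysed by reverse-phase HPLC with fluorescence detection.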

Beta-secretase 1 [3] = target: T1, Beta-secretase 1; experiment: Activity of human recombinant BACE1 after 1 hr
Summary of the method: (§1)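 Peptides incubated with recombinant human BACE1 for 1 or 24 h in buffer, at the same BACE1 and peptide concentrations as the inhibition assay. The buffer was analysed by HPLC for the product of cleavage at the P1–P1′ amide bond.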

Beta-secretase 1 [4] = target: T1, Beta-secretase 1; experiment: Inhibition of human recombinant BACE1 using 7-methoxycoumarin-4-yl)acetyl-Ser-Glu-Val-Asn-Leu*Asp-Ala- Glu-Phe-Arg-Lys(2,4-dinitrophenyl)-Arg-Arg-NH2 as substrate at 0.2 uM by FRET assay
Summary of the method: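 Recombinant human BACE1 incubated with FRET substrate and 0.2 μM compound in incubation buffer for 1 h. The N-terminal cleavage fragment of the substrate was quantified by RP-HPLC with fluorescence detection.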

Beta-secretase 1 [5] = target: T1, Beta-secretase 1; experiment: Activity of human recombinant BACE1 after 24 hrs; summary of the method: as §1

T1 sequence (P56817 whole entry, the tested form may be a part): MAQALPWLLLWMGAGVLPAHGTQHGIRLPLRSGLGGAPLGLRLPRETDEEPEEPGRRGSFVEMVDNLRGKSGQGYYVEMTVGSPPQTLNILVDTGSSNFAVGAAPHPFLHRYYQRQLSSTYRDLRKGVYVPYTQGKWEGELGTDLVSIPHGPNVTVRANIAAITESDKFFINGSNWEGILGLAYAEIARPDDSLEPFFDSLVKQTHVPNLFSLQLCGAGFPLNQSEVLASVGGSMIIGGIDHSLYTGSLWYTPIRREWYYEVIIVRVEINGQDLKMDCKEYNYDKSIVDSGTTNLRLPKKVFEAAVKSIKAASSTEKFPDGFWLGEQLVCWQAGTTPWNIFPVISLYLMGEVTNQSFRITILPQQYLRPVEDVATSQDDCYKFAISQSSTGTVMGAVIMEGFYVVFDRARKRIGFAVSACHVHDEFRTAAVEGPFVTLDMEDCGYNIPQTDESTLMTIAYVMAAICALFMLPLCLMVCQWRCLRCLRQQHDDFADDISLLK

SMILES | inhibition (Beta-secretase 1 [1]) [%] | IC50 (Beta-secretase 1 [2]) [µM] | Activity (Beta-secretase 1 [3]) | inhibition (Beta-secretase 1 [4]) [%] | Activity (Beta-secretase 1 [5])
CC(C)C[C@H](NC(=O)[C@@H](NC(=O)[C@@H](N)CNC(=O)c1[nH]c(=O)[nH]c(=O)c1F)C(C)C)C(=O)N[C@@H](Cc1ccccc1)[C@@H](O)C(=O)Nc1cccc(C(=O)O)c1 | – | 0.026 | – | – | –
CC(C)C[C@H](NC(=O)[C@@H](NC(=O)[C@@H](N)CCC(=O)O)C(C)C)C(=O)N[C@@H](Cc1ccccc1)C(=O)N[C@H](CC(N)=O)C(=O)O | 29 | – | – | – | –
CC(C)C[C@H](NC(=O)[C@@H](NC(=O)[C@@H](N)CNC(=O)c1[nH]c(=O)[nH]c(=O)c1F)C(C)C)C(=O)N[C@@H](Cc1ccccc1)C(=O)N[C@H](CC(N)=O)C(=O)O | 95 | 0.086 | inactive | 65 | inactive
CC(C)C[C@H](NC(=O)[C@@H](NC(=O)[C@@H](N)CCC(=O)O)C(C)C)C(=O)N[C@@H](Cc1ccccc1)C(=O)N[C@H](CO)C(=O)N[C@@H](C)C(=O)N[C@@H](CCC(=O)O)C(=O)N[C@@H](Cc1ccccc1)C(=O)O | 28 | – | – | – | –
CC(C)C[C@H](NC(=O)[C@@H](NC(=O)[C@@H](N)CCC(=O)O)C(C)C)C(=O)N[C@@H](Cc1ccccc1)C(=O)N[C@H](CS)C(=O)N[C@@H](C)C(=O)N[C@@H](CCC(=O)O)C(=O)N[C@@H](Cc1ccccc1)C(=O)O | 28 | – | – | – | –
CC(C)C[C@H](NC(=O)[C@@H](NC(=O)[C@@H](N)CCC(=O)O)C(C)C)C(=O)N[C@@H](Cc1ccccc1)C(=O)N[C@@H](CO)C(=O)N[C@@H](C)C(=O)N[C@@H](CCC(=O)O)C(=O)N[C@@H](Cc1ccccc1)C(=O)O | 6 | – | – | – | –
CC(C)[C@H](NC(=O)[C@@H](N)CNC(=O)c1[nH]c(=O)[nH]c(=O)c1F)C(=O)N[C@@H](CC(N)=O)C(=O)N[C@@H](Cc1ccccc1)C(=O)N[C@@H](CC(N)=O)C(=O)O (H-[Dap](Orotyl(5-F))VNFN-OH) | < 5 | – | – | – | –
CC(C)C[C@H](NC(=O)[C@@H](NC(=O)[C@@H](N)CCC(=O)O)C(C)C)C(=O)N[C@@H](Cc1ccccc1)C(=O)N[C@@H](CS)C(=O)N[C@@H](C)C(=O)N[C@@H](CCC(=O)O)C(=O)N[C@@H](Cc1ccccc1)C(=O)O | < 5 | – | – | – | –
CC(C)C[C@H](NC(=O)[C@@H](NC(=O)[C@@H](N)CCC(=O)O)C(C)C)C(=O)N[C@@H](Cc1ccccc1)C(=O)O (H-EVLF-OH) | 8 | – | – | – | –
CC(C)[C@H](NC(=O)[C@@H](N)CCC(=O)O)C(=O)N[C@@H](CCCCN)C(=O)N[C@@H](Cc1ccccc1)C(=O)O (H-EVKF-OH) | 10 | – | – | – | –
CC(C)[C@H](NC(=O)[C@@H](N)CNC(=O)c1[nH]c(=O)[nH]c(=O)c1F)C(=O)N[C@@H](CC1CCCCC1)C(=O)N[C@@H](Cc1ccccc1)C(=O)N[C@H](CC(N)=O)C(=O)O | 92 | 0.141 | – | 58 | –

Second part, the compound after the results:

inhibition (Beta-secretase 1 [1]) [%] | IC50 (Beta-secretase 1 [2]) [µM] | Activity (Beta-secretase 1 [3]) | inhibition (Beta-secretase 1 [4]) [%] | Activity (Beta-secretase 1 [5]) | SMILES
7 | – | – | – | – | CC(C)C[C@H](NC(=O)[C@@H](NC(=O)[C@@H](N)CCC(=O)O)C(C)C)C(=O)N[C@@H](Cc1ccccc1)C(=O)N[C@@H](CN)C(=O)N[C@@H](C)C(=O)N[C@@H](CCC(=O)O)C(=O)N[C@@H](Cc1ccccc1)C(=O)O
89 | 0.173 | inactive | 56 | inactive | CC(C)C[C@H](NC(=O)[C@@H](NC(=O)[C@@H](N)CNC(=O)c1[nH]c(=O)[nH]c(=O)c1F)C(C)C)C(=O)N[C@@H](Cc1ccccc1)C(=O)N[C@@H](CC(N)=O)C(=O)O
85 | 0.263 | inactive | 48 | inactive | CC(C)C[C@H](NC(=O)[C@@H](NC(=O)[C@@H](N)CNC(=O)c1[nH]c(=O)[nH]c(=O)c1F)C(C)C)C(=O)N[C@@H](Cc1ccccc1)C(=O)N[C@@H](CO)C(=O)O
92 | 0.163 | – | 54 | – | CC(C)[C@H](NC(=O)[C@@H](N)CNC(=O)c1[nH]c(=O)[nH]c(=O)c1F)C(=O)N[C@@H](CC1CCCCC1)C(=O)N[C@@H](Cc1ccccc1)C(=O)N[C@H](CO)C(=O)O
15 | – | – | – | – | CC(C)C[C@H](NC(=O)[C@@H](NC(=O)[C@@H](N)CCC(=O)O)C(C)C)C(=O)N[C@@H](Cc1ccccc1)C(=O)N[C@H](CN)C(=O)N[C@@H](C)C(=O)N[C@@H](CCC(=O)O)C(=O)N[C@@H](Cc1ccccc1)C(=O)O
94 | 0.082 | – | 69 | – | CC(C)C[C@H](NC(=O)[C@@H](NC(=O)[C@@H](N)CNC(=O)c1[nH]c(=O)[nH]c(=O)c1F)C(C)C)C(=O)N[C@@H](Cc1ccccc1)C(=O)N[C@@H](C(=O)O)C(C)C
< 5 | – | – | – | – | CC(C)[C@H](NC(=O)[C@@H](N)CNC(=O)c1[nH]c(=O)[nH]c(=O)c1F)C(=O)N[C@@H](CC(N)=O)C(=O)N[C@@H](Cc1ccccc1)C(=O)O (H-[Dap](Orotyl(5-F))VNF-OH)
94 | 0.138 | inactive | 57 | inactive | CC(C)C[C@H](NC(=O)[C@@H](NC(=O)[C@@H](N)CNC(=O)c1[nH]c(=O)[nH]c(=O)c1F)C(C)C)C(=O)N[C@@H](Cc1ccccc1)C(=O)N[C@H](CO)C(=O)O
23 | – | – | – | – | CC(C)C[C@H](NC(=O)[C@@H](NC(=O)[C@@H](N)CCC(=O)O)C(C)C)C(=O)N[C@@H](Cc1ccccc1)C(=O)N[C@H](CO)C(=O)O
90 | 0.184 | Active | 54 | Active | CC(C)C[C@H](NC(=O)[C@@H](NC(=O)[C@@H](N)CNC(=O)c1[nH]c(=O)[nH]c(=O)c1F)C(C)C)C(=O)N[C@@H](Cc1ccccc1)C(=O)O (H-[Dap](Orotyl(5-F))VLF-OH)
< 5 | – | – | – | – | CC(C)[C@H](NC(=O)[C@@H](N)CCC(=O)O)C(=O)N[C@@H](CC(N)=O)C(=O)N[C@@H](Cc1ccccc1)C(=O)O (H-EVNF-OH)
93 | 0.169 | – | 53 | – | CC(C)C[C@H](NC(=O)[C@@H](NC(=O)[C@@H](N)CNC(=O)c1[nH]c(=O)[nH]c(=O)c1F)C(C)C)C(=O)N[C@@H](Cc1ccccc1)C(=O)N[C@H](C)C(=O)O
